# From ChEMBL document CHEMBL1133603, “Synthesis and antimalarial activity of artemisinin derivatives containing an amino group” (2000)
# Several values for one entry are separate records, joined by “and”; a condition that tells them apart may be missing. Identical values can stand only once.
# Legend:
# Plasmodium berghei [1] = assay: Antimalarial activity against Plasmodium berghei K173 after peroral dose
# Monkey [2] = assay: Mean time for 50% reduction in parasitaemia at a dose of 3.16 mg/kg/day after oral administration on Plasmodium knowlesi in rhesus monkeys (7-day treatment); format: functional, Cercopithecidae
# How it was run: (§1)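 Rhesus monkeys inoculated intravenously on D0 with 2 × 107 P. knowlesi. Compounds given orally once daily D0–D6 (7-day treatment) at 3.16 or 10.0 mg/kg/day, as stated per line. Parasitaemia followed to assess clearance rapidity; cure or recrudescence also recorded.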
# Plasmodium berghei [3] = assay: Antimalarial activity against Plasmodium berghei […] after subcutaneous dose; format: functional
# How it was run: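 Mice inoculated intraperitoneally on day 0 with 1.5 × 107 P. berghei K173 parasitized cells. Test agents dissolved or ground in water or peanut oil, given once daily D0–D3 at 0.625, 1.25, 2.5, 5 and 10 mg/kg, orally or subcutaneously. Blood smears taken D4, stained and examined by microscopy.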
# Monkey [4] = assay: Mean time for 90% reduction in parasitaemia at a dose of 3.16 mg/kg/day after oral administration on Plasmodium knowlesi in rhesus monkeys (7-day treatment); format: functional, Cercopithecidae
# How it was run: as §1
# Monkey [5] = assay: Time of clearance after oral administration on Plasmodium knowlesi in rhesus monkeys (7-day treatment); format: functional, Cercopithecidae
# How it was run: as §1
# Plasmodium berghei [6] = assay: Antimalarial activity against Plasmodium berghei K173 after peroral dose; remark: listed apart in the source
# Monkey [7] = assay: Mean time for 50% reduction in parasitaemia at a dose of 10 mg/kg/day after oral administration on Plasmodium knowlesi in rhesus monkeys (7-day treatment); format: functional, Cercopithecidae
# How it was run: as §1
# Monkey [8] = assay: Mean time for 90% reduction in parasitaemia at a dose of 10 mg/kg/day after oral administration on Plasmodium knowlesi in rhesus monkeys (7-day treatment); format: functional, Cercopithecidae
# How it was run: as §1
# Monkey [9] = assay: Percent parasitaemia before treatment at a dose of 10 mg/kg/day after oral administration on Plasmodium knowlesi in rhesus monkeys (7-day treatment); format: functional, Cercopithecidae
# How it was run: as §1
# Monkey [10] = assay: Percent parasitaemia before treatment at a dose of 3.16 mg/kg/day after oral administration on Plasmodium knowlesi in rhesus monkeys (7-day treatment); format: functional, Cercopithecidae
# How it was run: as §1
# Monkey [11] = assay: Percent parasitaemia before treatment at a dose of 10 mg/kg/day after oral administration on Plasmodium knowlesi in rhesus monkeyss (7-day treatment); format: functional, Cercopithecidae
# How it was run: as §1
SMILES,SD50 (Plasmodium berghei [1]) [mg/kg/day],Reduction (Monkey [2]) [h],SD50 (Plasmodium berghei [3]) [mg/kg/day],SD90 (Plasmodium berghei [3]) [mg/kg/day],Reduction (Monkey [4]) [h],Parasite_Clearance_time (Monkey [5]),SD90 (Plasmodium berghei [6]) [mg/kg/day],Reduction (Monkey [7]) [h],Reduction (Monkey [8]) [h],Parasitemia (Monkey [9]) [%],Parasitemia (Monkey [10]) [%],Parasitemia (Monkey [11]) [%]
C[C@@H]1CCC2[C@@H](C)[C@@H](OCCCN3CCOCC3)O[C@@H]3O[C@@]4(C)CCC1[C@@]23OO4.O=C(O)/C=C\C(=O)O (stereo partly specified),1.82,5.19,5.57,302.49,11.8,40 h,5.28,,,,,
C[C@H]1C(OC(=O)CCC(=O)O)O[C@@H]2O[C@@]3(C)CCC4[C@H](C)CCC1[C@]42OO3 (stereo partly specified),6.33,7.84,,,13.3,50 h and 54 h,23.39,8.21,13.74,35,42.7,
C[C@@H]1CCC2[C@@H](C)[C@@H](OCCN(C)C)O[C@@H]3O[C@@]4(C)CCC1[C@@]23OO4.O=C(O)C(=O)O (stereo partly specified),1.61,5.29,24.57,255.83,12.09,44 h,4.71,6.25,13.98,42.5,51.5,
C[C@@H]1CCC2[C@@H](C)[C@@H](OCCNCCO)O[C@@H]3O[C@@]4(C)CCC1[C@@]23OO4.O=C(O)/C=C\C(=O)O (stereo partly specified),1.74,4.5,27.66,165.96,11.38,52 h,5.08,,,,,74
C[C@@H]1CCC2[C@@H](C)[C@@H](OCCCN3CCOCC3)O[C@@H]3O[C@@]4(C)CCC1[C@@]23OO4.O=C(O)/C=C/C(=O)O (stereo partly specified),1.33,,,,,,11.19,,,,,
C[C@@H]1CCC2[C@@H](C)[C@@H](OCCN3CCOCC3)O[C@@H]3O[C@@]4(C)CCC1[C@@]23OO4.O=C(O)C(=O)O (stereo partly specified),1.61,,,,,,5.26,,,,,
C[C@@H]1CCC2[C@@H](C)[C@@H](OCCN3CCOCC3)O[C@@H]3O[C@@]4(C)CCC1[C@@]23OO4.O=C(O)/C=C\C(=O)O (stereo partly specified),1.82,,,,,,7.29,,,,,
CCN(CC)CCO[C@H]1O[C@@H]2O[C@@]3(C)CCC4[C@H](C)CCC([C@H]1C)[C@]42OO3.O=C(O)C(=O)O (stereo partly specified),,4.5,24.57,255.83,11.38,52 h,,,,,,
